Test results taken from ChEMBL document CHEMBL1131572, “A potent, orally bioavailable benzazepinone growth hormone secretagogue” (1998).

Species: Rattus norvegicus
Test: In vitro growth hormone (GH) releasing activity in rat primary pituitary cells.
Format: functional
Conditions: Pituitary gland cell, read-out: ED50 (the source's name)
In short: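 Rat anterior pituitaries dispersed with 0.2% collagenase and 0.2% hyaluronidase, then cultured 3–4 days at 37 °C, 5% CO₂, in DMEM with 10% horse serum and 2.5% FBS. Cells washed in medium with 25 mM HEPES pH 7.4, then exposed in quadruplicate to serially diluted agents (final 1% DMSO) for 15 min at 37 °C. Medium GH measured by double-antibody RIA; ED₅₀ = dose giving 50% maximal GH release.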

Structure (SMILES) | EC50
CC(C)(N)C(=O)N[C@@H]1CCc2ccccc2N(Cc2ccc(-c3ccccc3-c3nn[nH]n3)cc2)C1=O | 0.03 µM
CN(C)C(=O)NCc1ccccc1-c1ccc(CN2C(=O)[C@H](NC(=O)C(C)(C)N)CCc3ccccc32)cc1 | 0.06 µM
CC(C)(N)C(=O)N[C@@H]1CCc2ccccc2N(Cc2ccc(-c3ccccc3CNC(=O)NCCO)cc2)C1=O | 0.002 µM
CC(C)(N)C(=O)N[C@@H]1CCc2ccccc2N(Cc2ccc(-c3ccccc3CNC(N)=O)cc2)C1=O | 0.021 µM
CCCNC(=O)NCc1ccccc1-c1ccc(CN2C(=O)[C@H](NC(=O)C(C)(C)N)CCc3ccccc32)cc1 | 0.144 µM
CNC(=O)NCc1ccccc1-c1ccc(CN2C(=O)[C@H](NC(=O)CC(C)(C)N)CCc3ccccc32)cc1 | 0.006 µM
CC(C)(N)CC(=O)N[C@@H]1CCc2ccccc2N(Cc2ccc(-c3ccccc3-c3nn[nH]n3)cc2)C1=O | 0.06 µM
CC(=O)NCc1ccccc1-c1ccc(CN2C(=O)[C@H](NC(=O)CC(C)(C)N)CCc3ccccc32)cc1 | 0.2 µM
CC(C)NC(=O)NCc1ccccc1-c1ccc(CN2C(=O)[C@H](NC(=O)C(C)(C)N)CCc3ccccc32)cc1 | 0.27 µM
CNC(=O)NCCc1ccccc1-c1ccc(CN2C(=O)[C@H](NC(=O)C(C)(C)N)CCc3ccccc32)cc1 | 0.04 µM
CC(C)(N)C(=O)N[C@@H]1CCc2ccccc2N(Cc2ccc(-c3ccccc3CNC(=O)NC3CC3)cc2)C1=O | 0.045 µM
CC(C)(N)CC(=O)N[C@@H]1CCc2ccccc2N(Cc2ccc(-c3ccccc3C(N)=O)cc2)C1=O | 0.08 µM
CNC(=O)Nc1ccccc1-c1ccc(CN2C(=O)[C@H](NC(=O)CC(C)(C)N)CCc3ccccc32)cc1 | 0.05 µM
CC(C)(N)C(=O)N[C@@H]1CCc2ccccc2N(Cc2ccc(-c3ccccc3CNC(=O)NCc3ccccc3)cc2)C1=O | 0.39 µM
CC(C)(N)CC(=O)N[C@@H]1CCc2ccccc2N(Cc2ccc(-c3ccccc3CN)cc2)C1=O | > 1 µM
CNC(=O)NCc1ccccc1-c1ccc(CN2C(=O)[C@H](NC(=O)C(C)(C)N)CCc3ccccc32)cc1 | 0.001 µM
CCNC(=O)NCc1ccccc1-c1ccc(CN2C(=O)[C@H](NC(=O)C(C)(C)N)CCc3ccccc32)cc1 | 0.006 µM
